Source: PubChem BioAssay
A selection: hits, their analogues and other compounds. The true share with any hit is near 3.7%.
MPTP inh – permeability transition pore inhibition | isolated mouse mitochondria, Ca2+ swelling absorbance, 30 min | inhibition, % at 10 µM | 1.4% of 360,000 active | AID 602449;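 active = inhibition of 50% or more, scaled per plate between neutral and stimulator controls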
aDG glyco act – increases alpha dystroglycan glycosylation; activation, % at 10 µM; Pro5-aDG cells, alpha-DG glycosylation AlphaScreen (IIH6); 0% Pro5, 100% B10-LARGE cell signal; 0.22% of 360,000 active;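 active = activation of at least 8% versus controls, or a plate z-score of at least 8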;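 also: Pro5 are CHO cells carrying HIG-tagged alpha-DG that lacks glycosylation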
proCasp7 act – counter-screen: procaspase-7 (human) activation; P55210; recombinant procaspase-7, Ac-DEVD-pNA absorbance 405 nm; D23A/D198A/D206A triple mutant, cannot self-cleave; scale: DMSO 0, 5 µM enzyme 100; activation, % at 8.5 µM; 0.093% of 330,000 active;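 active = percent activation above the screen-wide mean plus 3 SD, cut at about 25% in these data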
Target sequence (P55210 whole entry D23A/D198A/D206A): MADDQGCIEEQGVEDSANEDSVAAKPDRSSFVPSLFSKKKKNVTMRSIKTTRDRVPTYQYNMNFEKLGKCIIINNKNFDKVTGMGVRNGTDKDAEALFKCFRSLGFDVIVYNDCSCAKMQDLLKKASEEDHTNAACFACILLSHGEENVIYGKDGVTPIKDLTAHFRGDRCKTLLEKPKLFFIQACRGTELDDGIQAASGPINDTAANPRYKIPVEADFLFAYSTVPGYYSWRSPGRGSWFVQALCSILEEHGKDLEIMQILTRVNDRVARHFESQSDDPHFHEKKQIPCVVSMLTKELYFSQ
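Test system: Procaspase-7 triple mutant (PC-7 D3A). Also added: Ac-DEVD-pNA substrate, 400 µM as added. Schedule: 1 h enzyme–compound preincubation and 2 h substrate reaction, both 25 °C. Signal: p-Nitroaniline absorbance at 405 nm, read at 0 and 120 min. Control set: low DMSO alone, high DMSO plus 5 µM PC-7.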
GRIN3A LBD mod – modulates the human NR3A ligand-binding domain; NR3A LBD differential scanning fluorimetry, Tm shift; 0% = protein alone, 100% = glycine-bound protein; Tm shift relative to glycine control, % at 25 µM; 2.5% of 340,000 active; AID 1259313;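 active = melting temperature shift of at least 10% of the positive control shift, at one fixed dose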
procasp3 activ – activates human procaspase-3 | P42574 | recombinant procaspase-3 D3A, Ac-DEVD-pNA absorbance 405 nm | activation, % at 8.5 µM | 0.11% of 330,000 active | AID 463141;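 active = activation above the mean of all tested compounds plus 3 SD, cut at about 21% in these data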
Target sequence (P42574 whole entry D9A/D28A/D175A): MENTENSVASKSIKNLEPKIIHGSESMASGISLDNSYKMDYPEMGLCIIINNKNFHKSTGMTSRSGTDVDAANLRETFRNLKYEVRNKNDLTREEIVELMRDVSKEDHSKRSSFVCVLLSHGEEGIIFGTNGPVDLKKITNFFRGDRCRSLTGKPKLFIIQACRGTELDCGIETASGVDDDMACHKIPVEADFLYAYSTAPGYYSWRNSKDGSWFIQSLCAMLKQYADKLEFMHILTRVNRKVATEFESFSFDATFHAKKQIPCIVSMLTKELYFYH
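Test system: Procaspase-3 D3A mutant; medium: Zinc-free HEPES/NaCl buffer with 0.01% Triton X-100 at pH 7.4; reagent: DEVD-pNA substrate; doses: one concentration, 8.5 µM nominal, 0.8% DMSO; times: 1 h preincubation plus 2 h reaction at 25 °C; signal: Epi-absorbance at 405 nm of released p-nitroaniline, 0 and 120 min; replicates: singlicate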
Rh123 counter – Rhodamine 123 counter-screen of mitochondrial pore hits | shares compounds with MPTP inh | isolated mitochondria, membrane potential, Rhodamine 123 fluorescence | inhibition, % at 10 µM | 78% of 5,000 active; in the data active = inhibition above about 22%
MPTP abs DR – MPTP inhibition, dose response swelling confirmation | shares compounds with MPTP inh | isolated mitochondria swelling, absorbance | IC50, µM | 58% of 780 active | AID 651561; in the data active = IC50 below about 20 µM
MPTP cs DR – MPTP inhibitor counter-screen activity, dose response; 49% of 780 active; IC50, µM; isolated mitochondria counterscreen, fluorescence read-out; shares compounds with MPTP inh; in the data active = IC50 below about 80 µM
Each line names hits and unclear results; the compound was inactive in the other large screens (follow-up assays come after a bar, where shown); ! = not confirmed by another sample.

Cc1[nH]n(-c2ncc(-c3ccc(Cl)cc3)s2)c(=O)c1C(c1ccc(Cl)cc1)C(C#N)C#N (configuration not stated)	MPTP inh 98, GRIN3A LBD mod 17 | Rh123 counter inactive
C[C@H](NC(=O)c1ncn2c1C(=O)NC[C@H]2C)C(=O)OC(C)(C)C	none (no result: proCasp7 act, GRIN3A LBD mod, procasp3 activ)
COc1ccccc1NC(=O)Nc1ccc(-n2ccc(C(F)(F)F)n2)cc1	none
COc1ccc(C2=NN(c3ccc(C=O)cc3)C(c3ccccc3)C2)cc1 (configuration not stated)	none (no result: MPTP inh, aDG glyco act)
Cc1cc(NC(=O)/C=C/c2ccco2)ccc1NC(=O)c1ccccc1	none
O=C(c1cc2nc(-c3ccc(F)cc3)cc(C(F)(F)F)n2n1)N1CCCCC1c1cccnc1 (configuration not stated)	MPTP inh 90 | Rh123 counter 90
C[C@@H]1CN([C@H](C)CO)C(=O)c2cc(Br)cnc2O[C@@H]1CN(C)C(=O)C1CCOCC1	none (no result: proCasp7 act, GRIN3A LBD mod, procasp3 activ)
c1ccc(CCNc2ccnc3cc4ccccc4cc23)cc1	MPTP inh 101 (no result: proCasp7 act, procasp3 activ) | Rh123 counter 106
CN(/N=C/c1cc(Cl)cc(Cl)c1O)C(=S)NC(C)(C)C	MPTP inh 85, GRIN3A LBD mod 31 | Rh123 counter 75
Cc1ccc(-c2[nH]ncc2/C=N/n2c(COc3ccccc3)nc3ccccc3c2=O)cc1	none
CCSCCc1nnc(NC(=O)Nc2cccc(C(F)(F)F)c2)s1	MPTP inh 79.5 | Rh123 counter 72.6
O=c1cc(-c2ccc(O)c(O)c2)oc2cc(O)cc(O)c12	none
CN1C(=O)/C(=C\c2cc(N=Nc3ccccc3)ccc2O)SC1=S	MPTP inh 100 | Rh123 counter 76
Cc1cc(C)n(CCNC(=O)c2cc(COc3ccc4ncccc4c3)on2)n1	MPTP inh 63 | Rh123 counter 37
CCCN(CCC)S(=O)(=O)c1ccc(C(=O)Nc2nc3c(s2)CCc2ccccc2-3)cc1	none
N#C/C(=C(/O)COc1ccc(Cl)cc1)c1nc2ccccc2s1	MPTP inh 107 | Rh123 counter 90
CC1(C(=O)O)CCCN1C(=O)c1ccco1 (configuration not stated)	none (no result: proCasp7 act, GRIN3A LBD mod, procasp3 activ)
O=S(=O)(NCc1ccncc1)c1ccc(F)c(F)c1	none (no result: proCasp7 act, GRIN3A LBD mod, procasp3 activ)
N#C/C(=C(/O)c1ccc(F)cc1)c1nc2ccccc2s1	MPTP inh 78 | Rh123 counter 96
CCc1cccc(CC)c1NC(=O)COC(=O)c1cccc(S(=O)(=O)N2CCc3ccccc3C2)c1	none
COc1ccc(-c2cc(C(=O)Nc3cc(OC)cc(C(=O)Nc4cccc(C(F)(F)F)c4)c3)[nH]n2)cc1	MPTP inh 55!, GRIN3A LBD mod 29 | Rh123 counter 56
Nc1nc2ccc([N+](=O)[O-])cc2[nH]1	none
Cc1cc(C)cc(NC(=O)COC(=O)CC2CCCC2)c1	none
CCOC(=O)c1c(/N=C/c2cc(C)ccc2O)sc2c1CCN(C)C2	MPTP inh 85.1 | Rh123 counter inactive | MPTP abs DR inactive | MPTP cs DR 76
Cc1nc(Nc2ccccc2)[nH]c(=O)c1CCC(C)C	MPTP inh 57 | Rh123 counter 58
Cc1cc(=O)n2[nH]c(SCc3c(F)cccc3Cl)nc2n1	none
O=C(CN(C(=O)c1ccccc1Cl)C1CCCCC1)Nc1ccc(Cl)c([N+](=O)[O-])c1	MPTP inh 88 | Rh123 counter 80
COc1ccc(OCC(O)CNCCOc2ccccc2OC)c(C(C)(C)C)c1 (configuration not stated)	none
Fc1ccc(NC(=S)N2CCN(c3cccc(C(F)(F)F)c3)CC2)cc1	MPTP inh 100.8 | Rh123 counter 74.5
Cc1ccc(CSC(Nc2ccc(F)cc2)=C(C#N)C#N)cc1	MPTP inh 95 | Rh123 counter 93
O=C(Cn1cc(C(F)(F)F)ccc1=O)Nc1ccc2c(c1)OCO2	none (no result: proCasp7 act, GRIN3A LBD mod, procasp3 activ)
C=CCC[C@@H](Cc1ccc(F)cc1)C(=O)OCCNC(=O)[C@@H](CC=C)CC(=O)N[C@H](CO)Cc1ccccc1	none
CCn1cnc2cc(NCc3ccc(Br)cc3)ccc21	none (no result: MPTP inh, aDG glyco act)
Cc1cccc(/C=N/c2sc3c(c2C(=O)OC(C)(C)C)CCN(C)C3)c1O	MPTP inh 56.4 | Rh123 counter inactive | MPTP abs DR 8.87 | MPTP cs DR 67.1
CN1CCN(C2=Nc3cc(F)ccc3Cc3ccccc32)CC1	none (no result: MPTP inh, aDG glyco act, GRIN3A LBD mod)
FC(F)(F)C1=Nc2cccc3cccc(c23)N1	MPTP inh 103 (no result: proCasp7 act, procasp3 activ) | Rh123 counter 71
O=C(NNc1cc(C(F)(F)F)nc2ccccc12)Nc1cccc(Cl)c1	MPTP inh 67.2 | Rh123 counter 70.4
COc1ccc(NS(=O)(=O)c2ccc(NN=Cc3ccc(C(=O)O)cc3)c([N+](=O)[O-])c2)cc1	none (no result: MPTP inh, aDG glyco act, GRIN3A LBD mod)
COc1cc(C2NCC(c3ccc(Cl)cc3Cl)c3c2[nH]c2ccccc32)cc(OC)c1OC (configuration not stated)	MPTP inh 88 | Rh123 counter inactive | MPTP abs DR inactive | MPTP cs DR inactive
CC(C)(C)NC(=O)C(c1ccc(O)cc1)N(Cc1ccco1)C(=O)Cn1nnc(-c2cccs2)n1 (configuration not stated)	none
CCc1ccc(C(c2ccc(CC)cc2)C(Cl)Cl)cc1	none
COc1ccc(CN(C)Cc2c(O)ccc3cc(Br)ccc23)cc1OC	MPTP inh 68 | Rh123 counter 50
COc1ccc(CNc2ccc([N+](=O)[O-])cc2C)cc1	none
O=C(NCCOc1ccccc1Cl)c1ccc2c(c1)S(=O)(=O)c1cc(Cl)ccc1C2=O	none
O=C(Nc1cccc(C(F)(F)F)c1)c1cc(-c2ccc(F)cc2)on1	MPTP inh 66.8 | Rh123 counter inactive | MPTP abs DR inactive | MPTP cs DR inactive
CC(C)(C)C1CCc2c(sc(NC(=O)c3ccco3)c2C(N)=O)C1 (configuration not stated)	none
O=C(Nc1ccccc1)Nc1ncc([N+](=O)[O-])s1	MPTP inh 88 (no result: proCasp7 act, procasp3 activ) | Rh123 counter 82
CN1CCN(c2ccc(-c3ccnn3C(=O)Nc3cccc(C(F)(F)F)c3)cc2)CC1	MPTP inh 86.7 | Rh123 counter 100.2
COc1ccc2cc(CO)n(C)c2c1	none
CC1(C(=O)NCc2ccccc2)CSCC(=O)N1Cc1ccco1 (configuration not stated)	none (no result: proCasp7 act, GRIN3A LBD mod, procasp3 activ)
C=CCn1c(C)cc(C(=O)COC(=O)c2n[nH]c(=O)c3ccccc23)c1C	none
Cc1ccc(NC(=O)CCC(=O)NN=Cc2ccc(C)o2)c(C)c1	none (no result: proCasp7 act, GRIN3A LBD mod, procasp3 activ)
